# Experimental data gathered from unrelated publications.
SMILES,test,system,setting,quantity,result
CNC(=O)[C@@H](NC(=O)c1cc(OCC2(C)COC2)c(C2CC2)cn1)C(C)(C)C,,"C57BL/6 mouse, plasma",intravenous,clearance,73.8 mL/min/kg
O=C(Nc1cccnn1)N1CCN([C@@H]2CCOc3cc(C(F)(F)F)ccc32)CC1,,"male Sprague-Dawley rat, plasma","oral, 3 mg/kg",Tmax,40.2 min
N=c1c2c(-c3ccccc3)c(-c3ccccc3)n(Cc3ccccc3)c2ncn1[C@H]1CC[C@H](O)CC1,metabolic stability,"beagle dog, hepatocytes","1 µM, 4 h",compound remaining,118%
Cc1nc([C@@](C)(CC2CC2)NC(=O)c2cc(OCC(F)(F)F)c(C3CC3)cn2)no1,,"C57BL/6 mouse, plasma",intravenous,clearance,11.8 mL/min/kg
CCC[C@@](N)(CO)CCc1ccc(OCCCCCC(C)C)cc1,,"dog, plasma","oral, 20 mg/kg, fasted",Cmax,669 nM
Cl.Cl.O=C(CCN1CCCCC1)c1ccc(-c2ccc(C(=O)CCN3CCCCC3)cc2)cc1,,"Sprague-Dawley rat, plasma","oral, 25 mg/kg",Tmax,37.8 min
Cc1cc(C)nc(Nc2ncc(C(=O)NCCc3c(C)[nH]c4ccccc34)cn2)c1,,"beagle dog, plasma","intravenous, 3 mg/kg",clearance,10 mL/min/kg
CN[C@H](CC(C)C)C(=O)N[C@H]1C(=O)N[C@@H](CC(N)=O)C(=O)N[C@H]2C(=O)NC3C(=O)N[C@H](C(=O)N[C@H](C(=O)NCCC[N+](C)(C)C)c4cc(O)cc(O)c4-c4cc3ccc4O)[C@H](O)c3ccc(c(Cl)c3)Oc3cc2cc(c3OC2OC(CO)C(O)[C@H](O)[C@@H]2O[C@H]2CC(C)(NCc3ccc(-c4ccc(Cl)cc4)cc3)[C@H](O)[C@H](C)O2)Oc2ccc(cc2Cl)[C@H]1O (some centres unmarked),,"mouse, plasma","intravenous, 10 mg/kg",clearance,2 mL/min/kg
CCN(CC)CCCC[C@H](NC(=O)[C@H](CC(C)C)NC(=O)[C@H](C)NC(=O)[C@H](Cc1ccccc1)NC(=O)c1ccc(C(C)(C)C)cc1)C(=O)N[C@@H](CO)C(=O)OC,,"male Swiss mouse, blood","intravenous, 3 mg/kg",C0,10900 ng/mL
C[C@]12CC[C@H](n3ccnc3)CC1=CC[C@@H]1[C@@H]2CC[C@]2(C)C(n3cnc4ccccc43)=CC[C@@H]12.Cl,,"male CD-1 mouse, plasma","intravenous, 1 mg/kg",C0,544 ng/mL
NCC(=O)Nc1ccc(-n2nc(C(F)(F)F)cc2-c2ccc3c(ccc4ccccc43)c2)cc1,,"mouse, plasma","oral, 80 mg/kg, single dose",CL/F,978 mL/min/kg
